HCT116 bCat-KO = beta-catenin-lacking colon tumor cell growth suppression; viability, % at 10 µM; HCT116 beta-catenin knockout viability, CellTiter-Glo, 60 h; stronger effect = lower value; 1.5% of 140,000 active;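 active means viability at or under a set limit, the compound median less 4 SD, cut at about 6% in these data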
Fibroblast inh = blocks proliferation of human lung fibroblasts. 1.1% of 85,000 active. viability, % at 10 µM. AID 719. LL 47 human lung fibroblast viability, ATP luminescence; stronger effect = lower value;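 active means viability at or below 50% in the single dose screen; inactive means viability above 50%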;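 further: compound exposure lasted 72 h before the ATP readout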
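Benchmarks: Cell-only wells, no compound | Test system: LL 47 human lung fibroblasts, passage 12 or lower | Input: 1,150 cells/well | Measured by: CellTiter-Glo luminescence measuring cellular ATP | Medium: IMEM, 15% FBS supplement | Schedule: Overnight attachment after seeding, then 72 h compound exposure at 37 °C | Doses: Compound addition at 0.1% DMSO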
Candida biofilm = kills Candida albicans biofilms; 0.14% of 85,000 active; AID 834; C. albicans biofilm + clotrimazole, Alamar Blue; inhibition, % at 6 µM;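 active means inhibition above 20%; inactive means inhibition below 20%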;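 further: preformed 24 hr biofilms exposed to compound for 48 hr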
HUVEC inhibit = blocks proliferation of human endothelial cells; HUVEC proliferation, CellTiter-Glo luminescence, 72 h; stronger effect = lower value; viability, % at 10 µM (by protocol); 1.1% of 86,000 active; AID 648;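 active means viability at or below 30%; inactive means viability above 30%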
PTEN del growth = suppresses growth of cells with PTEN deletion; HCT116 PTEN-null viability, CellTiter-Glo, 60 h; stronger effect = lower value; viability, % at 10 µM; 1.2% of 140,000 active; AID 827;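 active means viability at or below a set limit, 4 SD under the median of all tested compounds, cut at about 3.7% in these data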;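 further: PTEN knockout HCT116 line with beta catenin targeted HCT116 as companion control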
H69AR inhibit = blocks growth of human H69AR lung tumor cells; H69AR lung tumor viability, ATP luminescence, 72 h; stronger effect = lower value; viability, % at 10 µM; 6% of 85,000 active; AID 598;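 active means viability at or below 40%; inactive means viability above 40%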;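 further: multidrug resistant small cell line overexpressing MRP-1 efflux transporter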
Numbers stand for hits; - = inactive; . = not tested or not shown. Only a selection was taken, and hits are over-represented in it overall.

SMILES	HCT116 bCat-KO	Fibroblast inh	Candida biofilm	HUVEC inhibit	PTEN del growth	H69AR inhibit
CCCCn1c(SCc2nc3ccccc3s2)nc2cc(S(N)(=O)=O)ccc21	-	-	-	-	-	16
Cc1csc(Sc2ccc([N+](=O)[O-])cc2C(=O)OCC(=O)NC(=O)NC(C)(C)C)n1	-	.	.	.	-	.
O=C(CCN1Cc2ccccc2C1)c1ccc2c(c1)OCCO2	-	-	-	-	-	1.0
O=[N+]([O-])/C=C/c1c(OCc2ccccc2)ccc2ccccc12	1.9	7.6	-	27	2.5	2.8
O=S(=O)(c1ccccc1)n1ccc2ccccc21	-	-	-	-	-	-
Cc1cc(/N=C/C=C2\N(C)c3ccccc3C2(C)C)n(CCC#N)n1	-	-	-	-	-	20
CCc1cc(-c2n[nH]c(C)c2Oc2ccc(C(C)C)cc2)c(O)cc1O	-	-	-	2.5	-	1.1
Cc1cc(NC(=O)C2CCCC2)n(-c2nc3ccccc3[nH]2)n1	-	-	-	-	-	-
CC(=O)n1nc(-c2ccc(Cl)cc2)nc1NCc1ccco1	-	-	-	-	-	33
CCN(CC)CCOc1ccc2c(c1)C(=NO)c1cc(OCCN(CC)CC)ccc1-2	1.9	3.0	-	12.2	2.0	-
Cc1nnc2sc(-c3ccc(NC(=O)c4cccnc4)cc3)nn12	.	-	-	-	.	10
N#CC1=C(N)N2C(=C(C#N)C1c1ccccc1)Sc1ccccc12 (stereo not given)	-	-	-	-	-	-
CCCCNC(=O)CC(=O)Nc1ccccc1C(=O)O	-	-	-	-	-	-
Cn1c(-c2ccc3c(c2)OCO3)cnc1NCc1cccc(Cl)c1	-	-	-	-	-	33.0
CSCCC(NS(=O)(=O)c1ccccc1F)C(=O)OCc1ccccc1Cl (stereo not given)	-	.	.	.	-	.
O=C(OCC#CCSc1nnc(-c2cccc3ccccc23)o1)c1ccco1	-	-	-	-	-	30
CCOc1ccc2ccccc2c1/C=N/NC(=O)CNC(=O)Cc1ccccc1	-	.	.	.	-	.
O=c1c2ccccc2nc(SCc2nc3ccccc3s2)n1Cc1ccco1	-	-	-	-	-	33
Cc1cccc(NC(=O)c2cc(NC(=O)c3ccco3)ccc2N2CCCCC2)c1	-	-	-	26	-	-
N#CC1=C(N)N(c2ccc(Oc3ccccc3)cc2)C(=O)C1	-	-	-	-	-	-
CC(C)c1nnc(NC(=O)CCS(=O)(=O)c2nc(-c3cccs3)cc(C(F)(F)F)n2)s1	-	-	-	16.2	-	1.1
C=CCn1cnc2c(c1=O)c1nc3ccccc3nc1n2/N=C/c1cccc(OC)c1	.	-	-	-	.	22.4
CCCCCCN1CC(C(=O)OCC)C(=O)C1=O (stereo not given)	-	.	.	.	-	.
O=C(CSc1nnc(-c2cc(-c3cccs3)nc3ccccc23)o1)NC1CCCCC1	-	-	-	-	-	23
CCN(CC)CCOc1ccc(Br)cc1	-	-	-	-	-	-
SMILES	HCT116 bCat-KO	Fibroblast inh	Candida biofilm	HUVEC inhibit	PTEN del growth	H69AR inhibit
COc1cccc(/C=N/NC(=O)CN2CC(c3ccccc3)CC2=O)c1OC (stereo not given)	-	.	.	.	-	.
N#Cc1c(NC(=S)NC(=O)c2ccccc2)sc2c1CCCC2	-	.	.	.	-	.
Cc1[nH]nc(-c2ccc(O)cc2O)c1Oc1ccccc1	-	-	-	-	-	36
CC(NC(=O)/C(C#N)=C/c1ccc(Cl)c([N+](=O)[O-])c1)c1ccccc1 (stereo not given)	1.6	.	.	.	1.2	.
Nc1nnnn1/N=C/c1cc(Cl)cc(Cl)c1OCc1ccc(Cl)cc1Cl	3.2	-	-	-	-	22
O=c1cc(N2CCCCC2)c(-c2ccccc2)nn1Cc1c(Cl)cccc1Cl	-	.	.	.	-	.
COc1cccc(Nc2nc(N)nc(-c3oc4ccccc4c3C)n2)c1	-	-	-	-	-	17
CC(C)Oc1ccc(C(=O)Nc2ccccc2N2CCCC2)cc1	-	-	-	-	-	32.1
CCOc1cc(N2CCOCC2)c(OCC)cc1NC(=O)COC(=O)c1ccccc1C	-	.	.	.	-	.
CCOc1ccc2[nH]c3c(N4CCN(c5ccccn5)CC4)ncnc3c2c1	-	-	-	-	-	.
C=CCc1cccc(/C=N/NC(=O)CCCNc2ccc(C)cc2)c1O	-	.	.	.	-	.
CCCC(=O)Nc1cc(S(=O)(=O)N(CC)CC)ccc1Cl	-	.	.	.	-	.
CC1CCCCN1C(=O)CSc1nnc(-c2cccnc2)n1C1CCCCC1 (stereo not given)	-	-	-	-	-	-
CCN(CC)C(=S)Sc1c(-c2ccccc2)c2cc(Cl)ccc2[nH]c1=O	-	-	-	-	-	-
CN(C)c1ccc(-c2nn3c(-c4ccccc4Cl)nnc3s2)cc1	-	-	-	-	-	30
CN1CCN(c2ccc(S(=O)(=O)N3CCCCC3)cc2NC(=O)c2ccc3ccccc3c2)CC1	2.3	.	.	.	1.4	.
N#Cc1c(NC(=O)COC(=O)c2ccc(S(=O)(=O)N3CCCC3)cc2)sc2c1CCCCC2	-	.	.	.	-	.
C[n+]1ccccc1COc1ccc(C(C)(C)C)cc1	-	.	.	.	-	.
CC1=C(C(=O)Nc2ccccc2C)C(c2ccc(C)o2)n2c(s/c(=C/c3ccccc3)c2=O)=N1 (stereo not given)	1.1	-	-	-	-	-
Cc1ccc(Cn2c(=O)c3c(nc4n3CCCN4Cc3ccccc3)n(C)c2=O)cc1	-	-	-	-	-	-
O=C(c1ccc(F)cc1)N1CCN(c2cc(=O)[nH]nc2-c2ccccc2)CC1	-	.	.	.	-	.
c1cncc(-c2nc(-c3cccs3)cs2)c1	-	-	-	-	-	-
Cc1cc(C(=O)Cn2nc(C(=O)O)c3ccccc3c2=O)c(C)n1-c1ccc(F)cc1	-	.	.	.	-	.
Cc1[nH]c(=O)[nH]c(=O)c1S(=O)(=O)N1c2ccc(F)cc2CCC1C (stereo not given)	-	.	.	.	-	.
N#Cc1ccc(/C=C/C(=O)c2ccco2)cc1	2.3	.	.	.	1.6	.
SMILES	HCT116 bCat-KO	Fibroblast inh	Candida biofilm	HUVEC inhibit	PTEN del growth	H69AR inhibit
Clc1ccc2[nH]c3c(NCCCN4CCOCC4)ncnc3c2c1	5.0	-	-	-	-	-
O=C(O)CCC(=O)Nc1ccc(Sc2ccc([N+](=O)[O-])cc2)cc1	-	.	.	.	-	.
CCOc1ccc(-n2nnnc2-c2nc3ccccc3s2)cc1	3.3	.	.	.	3.1	.
Cc1ccc(-c2cc(C(=O)Nc3cc(C)on3)c3ccccc3n2)cc1	-	.	.	.	-	.
CCOc1ccc(C2NC(=O)C(C#N)=C(S)N2c2ccc(OC)cc2)cc1OC (stereo not given)	-	-	-	-	-	-
COc1ccc2cc(C(c3nnnn3C3CCCC3)N3CCc4ccccc4C3)c(=O)[nH]c2c1 (stereo not given)	-	-	-	-	-	-
OCCN1CCN(c2nc(-c3ccccc3)nc3c2oc2ccccc23)CC1	-	19.9	-	11.8	-	23.7
CCOC(=O)N1CCN(C(=O)c2ccc(C)c(S(=O)(=O)Nc3cccc(C)c3C)c2)CC1	-	-	-	-	-	39.7
Cc1ccc(-c2nn(-c3ccccc3)cc2CSC(=N)N)cc1	1.1	.	.	.	1.0	.
CCOc1ccccc1NC(=O)/C=C/C(N)=O	-	-	-	-	-	1.3
CCc1cc2c(=O)c(-c3ccc4c(c3)OCCO4)c(C)oc2cc1OS(C)(=O)=O	-	.	.	.	-	.

Assay outcomes as filed in PubChem BioAssay.
